Eight compounds from paper PMC5066155 (ACS Medicinal Chemistry Letters, 2016) can be followed below.

A word on the hepatocyte CLint: it is the rate of metabolic loss divided by the concentration. The term clearance denotes the rate of elimination divided by the concentration.

The target of one data set is T1, human OATP1B1 (Homo sapiens, UniProt Q9Y6L6).
T1 sequence (Q9Y6L6 1-691): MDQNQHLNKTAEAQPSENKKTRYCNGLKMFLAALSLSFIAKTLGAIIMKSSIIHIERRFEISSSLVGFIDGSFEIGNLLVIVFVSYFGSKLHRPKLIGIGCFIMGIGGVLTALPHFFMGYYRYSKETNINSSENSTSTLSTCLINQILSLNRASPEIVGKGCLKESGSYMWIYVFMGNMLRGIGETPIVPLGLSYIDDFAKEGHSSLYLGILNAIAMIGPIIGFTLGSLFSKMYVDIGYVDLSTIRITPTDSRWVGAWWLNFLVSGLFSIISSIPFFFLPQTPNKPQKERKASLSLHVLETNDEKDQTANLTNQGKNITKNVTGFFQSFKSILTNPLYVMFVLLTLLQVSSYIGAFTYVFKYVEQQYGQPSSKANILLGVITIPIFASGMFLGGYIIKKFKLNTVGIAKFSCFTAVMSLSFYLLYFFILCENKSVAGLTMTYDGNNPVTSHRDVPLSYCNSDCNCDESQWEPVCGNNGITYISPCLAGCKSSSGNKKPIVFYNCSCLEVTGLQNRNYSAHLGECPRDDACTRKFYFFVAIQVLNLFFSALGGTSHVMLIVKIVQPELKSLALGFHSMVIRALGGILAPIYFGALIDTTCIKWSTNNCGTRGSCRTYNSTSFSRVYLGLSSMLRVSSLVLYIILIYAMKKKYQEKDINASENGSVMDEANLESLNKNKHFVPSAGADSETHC
In words: Inhibition of pivastatin uptake to HEK293 cells transfected with human OATP1B1. It counts as cell-based. The essentials:
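HEK293 cells transfected with human OATP1B1 are used to measure the test compound's inhibition of pivastatin uptake into the cells. The IC50 is reported as an estimated value. Results are means of at least two experiments, with experimental error within 20% of the value.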

Data set [1] deals with T2, sPLA2-IIa (Homo sapiens, UniProt P14555).
T2 sequence (P14555 21-144): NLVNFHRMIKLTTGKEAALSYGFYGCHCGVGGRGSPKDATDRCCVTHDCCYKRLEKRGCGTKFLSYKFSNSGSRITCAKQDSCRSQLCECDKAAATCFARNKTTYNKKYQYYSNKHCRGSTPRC
In words: sPLA2 inhibition assay using phosphatidylcholine as substrate. It counts as biochemical. The settings on record: for increase in affinity/potency compared to 1: sPLA2-IIa, relative to compound 1.

A further data set addresses T3, sPLA2-V (Homo sapiens, UniProt P39877).
T3 sequence (P39877 21-138): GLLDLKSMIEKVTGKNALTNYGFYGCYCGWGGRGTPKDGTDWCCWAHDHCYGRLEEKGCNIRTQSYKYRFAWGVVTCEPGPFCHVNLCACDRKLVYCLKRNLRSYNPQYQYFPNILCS
The description is as above. In kind it is biochemical.

Another data set has as its target T4, sPLA2-X (Homo sapiens, UniProt O15496).
T4 sequence (O15496 43-165): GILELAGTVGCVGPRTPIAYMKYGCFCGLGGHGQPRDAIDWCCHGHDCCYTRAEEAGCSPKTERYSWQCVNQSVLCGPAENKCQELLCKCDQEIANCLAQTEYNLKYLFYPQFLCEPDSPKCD
Described as above. In kind it is biochemical.

Data set [2] relates to human plasma sPLA2 activity. In words: Human plasma sPLA2 inhibition assay. It counts as biochemical. The essentials:
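Inhibition of endogenous sPLA2 activity in human plasma, run by a previously established protocol. The plasma IC50 is converted to an unbound value: IC50 × Fu/100, where Fu = 100 − human plasma protein binding (%). Values are means of at least two experiments, with experimental error within 20% of the value.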

Data set [3] is described as follows: Intrinsic clearance in human hepatocytes. It counts as in vitro ADME. The settings on record: pH 7.4.
In data set [4] the target is T2, sPLA2-IIa. The data set can be described thus: Ligand efficiency / ligand lipophilicity efficiency from sPLA2-IIa IC50. The settings on record: pIC50 (sPLA2-IIa) – logD.
The next data set deals with IKs (Homo sapiens, UniProt P51787). The data set can be described thus: IonWorks patch clamp, CHO cells expressing IKs. In kind it is cell-based. (In general: In patch-clamp work, channel activity is measured electrically.)
Chain of IKs (P51787 whole entry): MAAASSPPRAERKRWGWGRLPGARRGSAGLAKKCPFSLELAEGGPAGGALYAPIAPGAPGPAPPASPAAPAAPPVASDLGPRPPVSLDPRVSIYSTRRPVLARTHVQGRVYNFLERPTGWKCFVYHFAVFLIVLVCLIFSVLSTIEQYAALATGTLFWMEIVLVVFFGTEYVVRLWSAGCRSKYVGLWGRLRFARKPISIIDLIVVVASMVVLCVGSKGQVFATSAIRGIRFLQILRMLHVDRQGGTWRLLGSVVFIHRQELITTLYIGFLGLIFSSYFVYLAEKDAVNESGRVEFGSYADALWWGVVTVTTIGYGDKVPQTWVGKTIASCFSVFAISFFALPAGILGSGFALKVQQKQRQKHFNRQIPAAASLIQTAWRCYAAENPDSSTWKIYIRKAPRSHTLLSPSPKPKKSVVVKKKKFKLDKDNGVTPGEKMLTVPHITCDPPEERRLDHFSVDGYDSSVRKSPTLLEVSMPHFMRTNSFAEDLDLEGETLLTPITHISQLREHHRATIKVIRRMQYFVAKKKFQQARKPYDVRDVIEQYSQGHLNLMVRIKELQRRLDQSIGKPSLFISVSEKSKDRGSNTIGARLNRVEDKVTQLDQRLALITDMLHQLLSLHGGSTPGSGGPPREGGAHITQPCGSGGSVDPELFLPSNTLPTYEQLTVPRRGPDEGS
A further data set in a line: Pharmacokinetics in rat. The settings on record: in vivo, iv, 2 μmol/kg.
The next data set can be described thus: Pharmacokinetics in dog. The settings on record: in vivo, iv, 1 μmol/kg.
Data set [5] can be described thus: Pharmacokinetics in mouse. The settings on record: in vivo, iv, 10 μmol/kg.
Data set [6] deals with sPLA2 activity in HepG2 cells. The data set can be described thus: sPLA2 activity inhibition in HepG2 cells. In kind it is cell-based. The settings on record: Homo sapiens, HepG2, read-out: sPLA2 activity inhibition IC50.
The test system of data set [7] is cynomolgus monkey plasma sPLA2. The data set can be described thus: In vitro sPLA2 inhibition in cynomolgus monkey plasma. In kind it is biochemical. The settings on record: read-out: ICu,50.
Data set [8] in a line: Toxicological profile in animals. In kind it is in vivo. The settings on record: rats, dogs, and cynomolgus monkeys.
Setting [9] is: read-out: plasma ICu,50, plasma sPLA2 IC50 × Fu/100.
Where [10] appears, read: read-out: plasma ICu,50, plasma sPLA2 IC50 × Fu/100, NA = not active at maximum tested concentration (25 μM).

Read-outs that look alike come from different tables or passages of the source.

On to `CC(Cc1cccc(-c2cc(Cc3ccccc3)ccc2C(N)=O)c1)C(=O)O` (stereo not shown) [Compound 7], for which the IC50 at human OATP1B1 was over 25000 nM.
Consider `NC(=O)c1ccc(Cc2ccccc2)cc1-c1cccc(CC(=O)O)c1` [Compound 3], for which, on sPLA2-IIa [1], the “increase in affinity/potency compared to 1” value was “more than 300 fold”.
Consider `NC(=O)c1ccc(Cc2ccccc2)cc1-c1cccc(CC2(C(=O)O)CC2)c1` [Compound 9], for which the IC50 at sPLA2-IIa [1] came to 18 nM; against sPLA2-V it was 250 nM; at sPLA2-X, 580 nM; in data set [2] (setting [9]) it was 0.9 nM. In addition, the hepatocyte CLint at 1 µM in data set [3] came out at 21 µL/min/1e6 cells.
Take `NC(=O)c1ccc(Cc2ccccc2)cc1` [Compound 1, 4-benzylbenzamide]: in data set [2] (setting [10]), the IC50 is 900 nM. This compound gave an LLE at sPLA2-IIa [4] of 2.2.
`CCC(Cc1cccc(-c2cc(Cc3ccccc3)ccc2C(N)=O)c1)C(=O)O` (stereo not shown) [Compound 8]: the IC50 in [2] (setting [9]) was determined as 0.8 nM.
Consider `NC(=O)c1ccc(Cc2ccccc2)cc1-c1cccc(CCC(=O)O)c1` [Compound 4], for which the “increase in affinity/potency compared to 1” value at sPLA2-IIa [1] is listed as 2000 fold. The IC50 was 7 nM in data set [2] (setting [9]) and over 33300 nM against IKs. The clearance in the data set “Pharmacokinetics in rat” (Sprague-Dawley) is 1 mL/min/kg.
Consider `C[C@H](Cc1cccc(-c2cc(Cc3ccccc3)ccc2C(N)=O)c1)C(=O)O` [(R)-7], for which the IC50 was 0.1 nM in data set [2] (setting [9]), under 14 nM in data set [6] and 1 nM in [7]. In addition, the results for the clearance (in the data set “Pharmacokinetics in rat”; in the data set “Pharmacokinetics in dog”; in data set [5]) were 1 mL/min/kg, 0.2 mL/min/kg and 9.2 mL/min/kg, respectively. Moreover, in data set [8], the toxicological profile entry is reported as “favorable toxicological profile”.
With `CCc1c(C(=O)C(N)=O)c2c(OCC(=O)O)cccc2n1Cc1ccccc1` [varespladib, reference compound], the IC50 in [2] (setting [10]) was 8 nM.
